From PubChem BioAssay
This is a sample that favours compounds with a hit; in the whole collection about 6.8% have one here.
HCV core dimer: HCV core protein dimerization inhibition; TR-FRET GST/Flag-core106 dimerization, 1536-well; AID 1899; inhibition, % at 5 µM; 300,000 compounds, 0.33% hits;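 active = inhibition above the mean of all tested compounds plus 3 SD, set per screening campaign, cut at about 45% in these data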
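Assay system – GST-tagged and Flag-tagged HCV core protein residues 1-106 · Quantity – core106 proteins, GST 13.5 nM and Flag 17 nM · Benchmarks – unlabelled core106 and no-GST-core106 wells · Read-out basis – percent inhibition of core106 dimerization signal · Detection – time-resolved FRET, ex 340 nm, em 617 and 671 nm · Schedule – 4 h at 22.5 °C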
AI-2 QS mod: modulates the Vibrio harveyi AI-2 quorum sensing system; Vibrio harveyi JMH597 AI-2 luminescence/OD600 ratio, 9 h; active compounds read low; strain lacks LuxN and CqsS sensors; 0 = neutral-control median; 300,000 compounds, 0.4% hits; activity change, % at 7.5 µM; in the data active = activity change below about -75%, passing the limit was not always enough;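 note: luminescence divided by OD600 gain over 9 h not by final OD600 alone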
HSF1 inhib: HSF1 inhibition | 300,000 compounds, 0.77% hits | NIH3T3-HGL HSE-luciferase, MG132-induced, luminescence 8 h; active compounds read low | activity change, negative = inhibition, % at 7.5 µM (by protocol);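 active = more than half of replicate wells show activity change below -50%, luminescence cut by over half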;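 note: luciferase reports HSF-1 transcriptional activity via heat shock element; 0% = median of DMSO wells and -100% = zero luminescence signal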
HSF1 activator: increases HSF-1 driven luciferase reporter signal; NIH3T3-HGL HSF-1 luciferase reporter, MG132, 8 h; 100% = twice DMSO control signal; activation, % at 9 µM; 300,000 compounds, 1.7% hits;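 active = mean replicate activation of at least 50% with a set share of replicates each reaching 50%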;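 note: 0% = median of the neutral control wells and 100% = twice that signal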
PHOSPHO1 inh: inhibitors of human PHOSPHO1 phosphatase | recombinant PHOSPHO1, absorbance phosphatase assay | inhibition, % at 13.3 µM | 290,000 compounds, 1.1% hits; in the data active = inhibition above about 60%
Target sequence (Q8TCT1 whole entry, looked up): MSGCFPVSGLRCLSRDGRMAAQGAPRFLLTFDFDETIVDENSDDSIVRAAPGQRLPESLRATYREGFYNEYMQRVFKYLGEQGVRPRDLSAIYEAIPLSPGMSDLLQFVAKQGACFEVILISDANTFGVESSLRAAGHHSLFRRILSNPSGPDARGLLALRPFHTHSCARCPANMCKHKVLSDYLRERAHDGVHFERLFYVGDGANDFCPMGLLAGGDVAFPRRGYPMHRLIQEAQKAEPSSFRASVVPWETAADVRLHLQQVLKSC
ALR H2O2 inh: blocks human ALR sulfhydryl oxidase activity; AID 485317; 290,000 compounds, 3.8% hits; P55789; inhibition, % (test concentration not listed); purified ALR, DTT oxidation, H2O2 HRP-luminol luminescence;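 active = mean replicate inhibition above about 79%, with every replicate also reaching it, limit read from the data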
Target sequence (P55789 whole entry, looked up): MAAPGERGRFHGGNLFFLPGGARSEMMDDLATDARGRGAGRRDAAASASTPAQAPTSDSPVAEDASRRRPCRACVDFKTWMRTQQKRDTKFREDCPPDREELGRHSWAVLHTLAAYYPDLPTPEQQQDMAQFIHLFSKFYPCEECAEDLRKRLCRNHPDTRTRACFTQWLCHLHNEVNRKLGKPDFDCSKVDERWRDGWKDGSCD
* hit, by the source's call; ? = inconclusive; . = no result shown.

SMILES	HCV core dimer	AI-2 QS mod	HSF1 inhib	HSF1 activator	PHOSPHO1 inh	ALR H2O2 inh
CC1CCCN(S(=O)(=O)c2ccc3c(c2)c(=O)nc2ccccn23)C1 (stereo not drawn)	16	24	-1	2	37	5
COc1cccc(C2C3=C(CC(C)(C)CC3=O)Nc3cc4c(cc32)OCO4)c1 (stereo not drawn)	1	12	11	28	0	54
COc1ccc(CCNC(=O)CSc2nc3ncccc3[nH]2)c(OC)c1	3	22	-1	-5	42	-10
O=C1CC(Nc2ccc(N3CCOCC3)cc2)C(=O)N1Cc1ccccc1 (stereo not drawn)	-4	-7	7	45	-7	98*
O=C(NNc1ccccc1)C(=O)NNS(=O)(=O)c1ccc(CCCl)cc1	-2	35	8	30	15	99*
CCOc1cc(CNc2ncc(-c3ccc(OC)cc3)n2C)ccc1O	-5	19	-6	1	20	78*
COc1cc(-c2cn(S(=O)(=O)c3cccc4nsnc34)nc2N)cc(OC)c1OC	-4	22	19	59*	5	14
CN(C)C(=O)CSc1nc2ccc(C(=O)c3ccccc3)cc2[nH]1	0	23	5	8	19	-7
O=S(=O)(NCCO)c1ccc2c(c1)Cc1cc(S(=O)(=O)NCCO)ccc1-2	-1	23	-2	4	27	-21
COc1cc(CCC(=O)NNC(=O)c2cccc(Cl)c2)cc(OC)c1OC	5	20	-3	4	-15	1
Cc1ccc(S(=O)(=O)N2CCN(C(=O)c3cccc(-n4cccc4)c3)CC2)cc1	31	-8	5	1	.	-2
CCCn1cc(CN2CCCC(C(=O)c3ccc4c(c3)OCO4)C2)c(C)n1 (stereo not drawn)	0	6	-1	-1	55	-3
CC(=O)N(C)c1ccc(N=Nc2c(C)[nH]n(C(N)=S)c2=O)cc1	-17	22	16	53*	-5	.
CCOC(=O)c1sc(SC)c2c1CCCC2=O	-39	5	-6	-6	7	2
CCCc1nc(SCC(=O)N2CCOCC2)c2c(C)c(C)sc2n1	3	45	-3	-6	27	-5
CC1CCN(c2nc3ccc(C(=O)O)cc3s2)CC1	-1	32	-83*	-85	21	5
Cc1ccc(C(=O)N2CCCC(Nc3ccc(C(C)C)cc3)C2)cn1 (stereo not drawn)	0	9	-3	-10	21	65
COc1ccc(NCc2nnc(SCC(=O)Nc3cc(C(F)(F)F)ccc3Cl)o2)cc1	-1	7	-60*	-67	-29	.
CC(C)(C)c1ccc(O)c(O)c1	.	.	.	.	.	-7
Cc1c(Cc2ccccc2)c(=O)oc2cc(OCC(=O)N3CCC(C(=O)O)CC3)ccc12	1	13	-7	-10	29	93*
COC(=O)c1ccc2nc(NC(=O)CN3C(=O)CCC3=O)sc2c1	-2	2	0	10	71*	3
COc1cccc(-n2nnnc2SCC(=O)Nc2ccccc2OC)c1	1	8	2	11	.	-1
COc1ccc(/C=C(/NC(=O)c2ccc(C)cc2)C(=O)NCc2ccncc2)cc1	-19	-2	6	30	70*	-3
Cc1cc(-c2nnc(CCC(=O)N(C)Cc3cccc4ccccc34)o2)no1	-2	18	42	64*	53	-6
CN(C)c1nnnn1-c1ccc(Oc2ncc(C(F)(F)F)cc2Cl)cc1	2	9	3	0	-4	0
SMILES	HCV core dimer	AI-2 QS mod	HSF1 inhib	HSF1 activator	PHOSPHO1 inh	ALR H2O2 inh
COc1ccc(-c2nnc(NC(=O)c3ccc(F)cc3)o2)cc1	5	?	-16	-15	6	22
Cc1c(C#N)c2ccccc2n1C	0	18	-4	16	27	7
O=C(NCCCn1ccnc1)/C(=C\c1cccnc1)NC(=O)c1ccccc1F	-5	19	-1	5	49	-20
Cc1ccccc1C(=O)c1cccn1CC(=O)NC1CCCC(C)C1C (stereo not drawn)	7	-5	3	4	17	3
O=S(=O)(c1cccc(-c2nc3ccccc3s2)c1)N1CCOCC1	-1	12	0	9	11	-20
CCCn1nc([N+](=O)[O-])c(C(C#N)c2nc3ccccc3o2)c(Cl)c1=O (stereo not drawn)	10	0	76	97*	17	.
Clc1ccc(-c2nsc(N3CCOCC3)n2)c(Cl)c1	0	22	28	62*	15	-5
Cc1ccc(-n2c(Cn3nc(C(F)F)cc3C(F)F)n[nH]c2=S)cc1	1	23	0	-17	100*	44
CC(C)CC(=O)Nc1nnc(SCC(=O)NCc2ccc3c(c2)OCO3)s1	0	18	1	-2	49	0
CCc1nnc2n1N=C(c1ccc([N+](=O)[O-])cc1)CS2	-2	-7	-2	12	30	97*
O=C(/C=C/c1ccc(Br)o1)Nc1nccs1	-4	12	76	83*	-6	.
CCOc1ccc(NC(=O)C(=O)NCc2ccncc2)cc1	3	10	0	25	68*	-1
Cc1cccc(NC(=O)CCNC(=O)c2ccco2)c1	-5	12	3	58*	-9	-14
Cc1ccc(OCCn2cc(/C(N)=N/O)c3ccccc32)cc1C	-15	-3	3	14	5	78*
CC(C)CN(C(=O)c1ccc([N+](=O)[O-])s1)c1c(N)n(Cc2ccccc2)c(=O)[nH]c1=O	5	.	5	6	.	-19
CN1Cc2sc(NC(=S)NC(=O)c3ccccc3)c(C#N)c2CC1(C)C	-3	14	-77*	-81	-65	18
NC(=O)c1ccc(NC(=O)COC(=O)CCC(=O)c2ccc(Cl)cc2)cc1	6	8	-2	3	24	6
O=C(O)CCn1cc(-c2ccc(Cl)cc2)nc1-c1ccncc1	-12	.	.	.	.	77*
COc1ccc(S(=O)(=O)NN=C2CCCCC2)cc1	-3	17	7	2	74*	?
CCCCCCC1CC(C)(C(=O)CNc2nncs2)OC1=O (stereo not drawn)	-1	-76*	3	6	-7	.
COc1cccc(C(=O)Oc2ccc3ccc(=O)oc3c2)c1	6	-19	-43	-52	23	-16
Cc1ccc(CCC(=O)Nc2ccc(Br)cc2)o1	.	-88*	-3	-18	29	3
Cc1ccc(S(=O)(=O)N2CCCC(C(=O)NCCC(C)C)C2)cc1 (stereo not drawn)	2	8	5	-3	49	-2
CCS(=O)(=O)c1ccc(O)c(NC(=O)/C=C/c2ccccc2)c1	0	-91*	3	3	34	68
CCCCNC(=O)CC1N=C2c3ccccc3N=C(SCC(=O)Nc3ccccc3C)N2C1=O (stereo not drawn)	-5	30	11	27	15	94*
CC(C)CN(CC(C)C)C(=O)CS(=O)(=O)Cc1ccccc1	-1	22	0	11	-22	0
CCOP(=O)(OCC)c1nc(-c2ccc(Cl)cc2Cl)oc1N1CCOCC1	2	22	9	8	53	.
